97 molecules from ChEMBL document CHEMBL4513216, “Probing the Open Global Health Chemical Diversity Library for Multistage-Active Starting Points for Next-Generation Antimalarials” (ACS Infect Dis, 2020) can be followed below.

The data set is described as follows: Toxicity liver stage against HepG2, at 10uM. The format is cell-based. More on the design: test concentration 10 uM, cell line HepG2-A16-CD81EGFP. The conditions noted are these: human, HepG2-A16-CD81EGFP cells; read-out: INHIBITION
The procedure, abridged:
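Uninfected HepG2-A16-CD81EGFP cells, 3 × 10^3 per well, 1536-well, plated on prespotted compound at 10 μM final, parasite-free screening media added to match infected plates; puromycin 10 μM positive, DMSO 0.5% negative; run in parallel with 48 h PbLuc assay at 37 °C, 5% CO2; viability by CellTiter-Glo luminescence, normalized to controls.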
Take `c1cc(CN2CCCN(c3ccc4cc[nH]c4n3)CC2)ccn1`: the cytotoxicity at 10 µM is -9.98%.

On to `CC(C)CN(CCc1ccccc1)Cc1nc2c(cnn2C)c(=O)[nH]1`, for which the cytotoxicity at 10 µM was -6.94%.

As to `Cc1cccc(-c2noc([C@@H]3C[C@@H](O)CN3C)n2)c1`, the cytotoxicity at 10 µM is -3.54%.

Consider `CCc1noc(CCC(=O)N[C@@H]2CC[C@@H](n3ccnc3C)[C@@H]2O)n1`, for which the cytotoxicity at 10 µM was -20.5%.

Regarding `COc1ccc(OCCc2cc(C3CNCCO3)nn2C)cc1` (configuration not stated), the cytotoxicity at 10 µM was 7.13%.

`Cc1cc(C(=O)N2CCN(c3nc4ccccc4s3)CC2)no1`: the cytotoxicity at 10 µM was -110%.

Take `CC(=O)N1CCc2nc(C3CCN(c4ncccn4)C3)ncc2C1` (configuration not stated): the cytotoxicity at 10 µM was -30%.

Regarding `COCC1CN(S(=O)(=O)Cc2ccccc2)Cc2c1cnn2C` (configuration not stated), the cytotoxicity at 10 µM was -3.61%.

`COc1ccc2nc(CNC(=O)C3CC4(CCNCC4)CN3C)[nH]c2c1` (configuration not stated): the cytotoxicity at 10 µM was 0.488%.

With `Cc1ccc(CN2C[C@@H]3[C@@H](C(=O)NCC4CC4)CCS(=O)(=O)[C@@H]3C2)cc1`, the cytotoxicity at 10 µM was -4%.

Regarding `O=C(NCC1CCCN(Cc2cccc3nonc23)C1)c1ccc[nH]1` (configuration not stated), the cytotoxicity at 10 µM is -42.2%.

As for `Cc1ncc(S(C)(=O)=O)c(N(C)CCCc2cnn(C)c2)n1`, the cytotoxicity at 10 µM is -1.07%.

`COc1ccc(C)cc1-n1cnnc1C1CCCN(C)C1` (configuration not stated): the cytotoxicity at 10 µM stood at 6.43%.

For the molecule `Cc1nnc2n1CCN(C(C(=O)NC1CC1)c1ccccc1)C2` (configuration not stated), the cytotoxicity at 10 µM was -2.94%.

For `CNc1cccc(C2CCCN(C(=O)Cc3ccccc3)C2)n1` (configuration not stated), the cytotoxicity at 10 µM was -6.5%.

As to `Cc1c(C(C)N)cnn1-c1cccc2ccccc12` (configuration not stated), the cytotoxicity at 10 µM worked out at 10.7%.

As for `O=C(O)CC1COCCN1Cc1ccccc1OCCc1ccccc1` (configuration not stated), the cytotoxicity at 10 µM stood at 2.4%.

With `O=C(O)CCNC(=O)C1(c2cccc(Br)c2)CCOCC1`, the cytotoxicity at 10 µM came to 6.92%.

Take `O=C(NCC1CC1)c1n[nH]c2c1CNCC2`: the cytotoxicity at 10 µM was determined as 4.14%.

`Cc1nccn1-c1ccc(NS(=O)(=O)c2cnn(C(C)C)c2)cn1`: the cytotoxicity at 10 µM is -5.05%.

For `Cc1cccc(C(=O)N2CCSCC2)c1NC(=O)c1ccsc1`, the cytotoxicity at 10 µM turned out to be 3.85%.

As for `N#CCCCn1nnnc1Cc1ccc(Br)cc1`, the cytotoxicity at 10 µM amounted to 1.56%.

With `CC(C)Nc1nc2c(c(NC3CC3)n1)CN(C(=O)c1ccsc1)CC2`, the cytotoxicity at 10 µM was -27.2%.

Take `Cc1cc(NCCC(=O)NC2CCCCC2)nc(-c2ccncc2)n1`: the cytotoxicity at 10 µM was -5.37%.

In the case of `CC(C)OC(=O)CCNC(=O)Nc1cccc2ncccc12`, the cytotoxicity at 10 µM was 1.03%.

On to `Cc1occc1C(=O)N1CCC2(CCCN(Cc3nccs3)C2)C1` (configuration not stated), for which the cytotoxicity at 10 µM is -3.32%.

As for `Cc1cnc(C(=O)N2CCN3C[C@H](OCc4cccnc4)C[C@H]3C2)cn1`, the cytotoxicity at 10 µM was -59.7%.

`Cc1cccc(C(C)CNC(=O)N2CCC3(C2)OCCO3)c1` (configuration not stated): the cytotoxicity at 10 µM came to 16.1%.

As for `O=C1OC2(CCN(C(=O)C3NCCc4[nH]cnc43)CC2)c2ccccc21` (configuration not stated), the cytotoxicity at 10 µM is -7.05%.

Regarding `O=C1CCCN1Cc1ncn2c1CN(C(=O)Cc1ccccc1)CCC2`, the cytotoxicity at 10 µM was 6.49%.

For `COc1ccc(CCC2CCCCN2)cc1` (configuration not stated), the cytotoxicity at 10 µM is -9.83%.

`CNC(=O)c1cn[nH]c1C1(C)CCCN(Cc2ccccn2)C1` (configuration not stated): the cytotoxicity at 10 µM is -10.5%.

With `Cc1cc(C)cc(N(C)S(=O)(=O)c2cc(C(=O)O)cs2)c1`, the cytotoxicity at 10 µM was -10.4%.

On to `CCc1cnc(CN(C(C)=O)C2CCN(CCc3cnn(C)c3)C2)o1` (configuration not stated), for which the cytotoxicity at 10 µM was -5.85%.

Regarding `COc1cc(CNCc2ccc(NC(=O)NC(C)C)cc2)cc(OC)c1`, the cytotoxicity at 10 µM was 0.347%.

Consider `Cc1cc(N[C@H]2CCCN(Cc3ccccc3)C2)n2nc(C)cc2n1`, for which the cytotoxicity at 10 µM was determined as 1.53%.

With `COCc1noc(-c2nn(-c3ccc(F)cc3)c3c2CCC3)n1`, the cytotoxicity at 10 µM was 2.87%.

On to `Cc1ccc(C(=O)N(Cc2cccnc2)C[C@@H]2CCC(=O)N2)s1`, for which the cytotoxicity at 10 µM was -77.9%.

Take `CN(CC(=O)NS(=O)(=O)c1ccsc1)Cc1ccccc1`: the cytotoxicity at 10 µM was -5.1%.

Regarding `OCC1CCCCN1CCCNCc1cc(O)c2cc(F)ccc2n1` (configuration not stated), the cytotoxicity at 10 µM was -39.2%.

`Cn1cc(N2C(=O)CC[C@@H]3[C@H]2CCN3CCc2ccccc2)cn1`: the cytotoxicity at 10 µM was 15.6%.

As for `c1ccc(-c2nc3c(c(NCCc4c[nH]cn4)n2)CCNC3)cc1`, the cytotoxicity at 10 µM is -123%.

Turning to `CN(C(=O)CNCCn1cccn1)C1(C#N)CCCCC1`, the cytotoxicity at 10 µM turned out to be 2.04%.

In the case of `CCc1cccc(N2CCC(NC(=O)c3ccc(=O)[nH]n3)CC2)c1`, the cytotoxicity at 10 µM was determined as 5.8%.

Regarding `COc1cccc2c1OCC(CNC(=O)Cc1csc(C(C)=O)c1)C2` (configuration not stated), the cytotoxicity at 10 µM was -146%.

With `CC(=O)NCc1ccc(C(=O)N2CCCC2c2c(C)nn(C)c2C)o1` (configuration not stated), the cytotoxicity at 10 µM is -11.3%.

In the case of `O=C(Nc1ccccn1)C1=NN(c2ccccc2)C(=O)CN1`, the cytotoxicity at 10 µM was -1.53%.

Take `Cc1ccc(CC(=O)N2Cc3nccn3CC(Cn3cccn3)C2)cc1` (configuration not stated): the cytotoxicity at 10 µM was -10.5%.

Turning to `CC(=O)N1CCC(Cc2cnc(Nc3cc(C)on3)cn2)CC1`, the cytotoxicity at 10 µM amounted to 3.48%.

With `Cn1ccnc1C1(O)CCN(C(=O)CCc2ccccc2)CC1`, the cytotoxicity at 10 µM amounted to 1.37%.

Turning to `CO[C@H]1CCN(C(=O)Cc2ccccn2)[C@H]1Cc1ccncc1`, the cytotoxicity at 10 µM worked out at 2.26%.

`Cc1nn(CCN2CCSCC2)cc1CNCC1CC1`: the cytotoxicity at 10 µM is -7.03%.

For the molecule `O=C(NCc1ccc(Br)c(F)c1)Nc1cn[nH]c1`, the cytotoxicity at 10 µM is -6.62%.

`O=C(O)Cn1ccc(=O)c2ccccc21`: the cytotoxicity at 10 µM is -9.24%.

`CC(C)CC1SCC(=O)Nc2c1cnn2C(C)C` (configuration not stated): the cytotoxicity at 10 µM is 1.11%.

In the case of `Cc1cnc(C(=O)NCc2ccc3c(c2)CCCN3C)cn1`, the cytotoxicity at 10 µM is -4.92%.

As to `c1ccc(OCc2noc3c2CN(c2ncccn2)CC3)nc1`, the cytotoxicity at 10 µM is -3.25%.

For `CC1CCCN(CCCNC(=O)Cc2csc(-c3ccoc3)n2)C1` (configuration not stated), the cytotoxicity at 10 µM was found to be 3.39%.

Take `O=C(NCCCN1CCOCC1)c1ccn(COc2ccc(Br)cc2)n1`: the cytotoxicity at 10 µM stood at 5.39%.

For the molecule `CCOC(=O)CNC(=O)N1CCN(c2ncccn2)CC1`, the cytotoxicity at 10 µM amounted to 10.6%.

As for `COc1cc(NC(=O)c2ccccc2F)c(C(=O)N(C)C)cc1OC`, the cytotoxicity at 10 µM was -14.8%.

In the case of `O=C(C1CCOC1)N1CCN(CCn2cccn2)c2ncccc2C1` (configuration not stated), the cytotoxicity at 10 µM is -104%.

With `COCC(O)CNC(=O)Nc1c(F)cc(F)cc1-c1ccccc1` (configuration not stated), the cytotoxicity at 10 µM is -4.17%.

As to `CN(C)C(C(=O)NCC(F)(F)F)c1cccc(F)c1` (configuration not stated), the cytotoxicity at 10 µM is -2.49%.

Consider `Cc1ccc2c(c1)C(=O)NCC1(CCN(C(=O)c3ccnn3C)CC1)O2`, for which the cytotoxicity at 10 µM is -16.6%.

`Cc1ccc2cc(CNCCCN3CCOCC3)c(=O)[nH]c2c1C`: the cytotoxicity at 10 µM was -10.1%.

On to `CCc1ncc2c(n1)CN(Cc1cnc(C)cn1)CC2`, for which the cytotoxicity at 10 µM was -7.51%.

In the case of `CC(=O)N(C)CC(=O)NC1(c2ccc(Br)cc2)CC1`, the cytotoxicity at 10 µM was -10.7%.

In the case of `Cc1nn(CC(C)C)c(N(C)C)c1CNCc1ccccc1CO`, the cytotoxicity at 10 µM is -15.2%.

For `CCCN(C)C(=O)c1cc(Br)cc(S(=O)(=O)N2CCOCC2)c1F`, the cytotoxicity at 10 µM was determined as 6.83%.

For the molecule `O=C(CN1CCCC(Cn2cncn2)C1)NCCOc1ccccc1` (configuration not stated), the cytotoxicity at 10 µM came out at 5.61%.

As for `O=C(Cc1ccc(O)c(F)c1)N1CCC2(CCNCC2)CC1`, the cytotoxicity at 10 µM is -7.43%.

Turning to `NS(=O)(=O)CCNC(=O)CCc1cc(Br)cs1`, the cytotoxicity at 10 µM was -3.39%.

As for `Cc1nc(CN2CCN(C(=O)c3scnc3C)CC2)cs1`, the cytotoxicity at 10 µM is 0.524%.

As for `CCn1cc(NC(=O)NCC(c2cccc(F)c2)N(C)C)cn1` (configuration not stated), the cytotoxicity at 10 µM was 0.633%.

With `CC(CNS(C)(=O)=O)c1ccc(F)c(F)c1` (configuration not stated), the cytotoxicity at 10 µM is -4.71%.

As to `Cn1c(CN2CCCCC2)nnc1C1CCN(c2nccc(N)n2)CC1`, the cytotoxicity at 10 µM is -7.98%.

Take `N#Cc1ccc(C2CC(=O)Nc3c(C(=O)O)nsc32)cc1` (configuration not stated): the cytotoxicity at 10 µM was found to be 3.02%.

`COc1ccc(CN2C[C@@H]3C(CC(=O)N4CCCC4)[C@@H]3C2)cc1` (some centres not stated): the cytotoxicity at 10 µM is -13.8%.

As to `O=C(c1ccc(-n2cccn2)nc1)N1CCCN(c2cccnn2)CC1`, the cytotoxicity at 10 µM is 0.65%.

As for `Cc1ccnc(OC[C@@]23CCO[C@@H]2CCN(c2ncc(F)cn2)C3)n1`, the cytotoxicity at 10 µM was determined as 10.9%.

For `CCOc1ncccc1Cn1cc2[nH]cccc-2c1=O`, the cytotoxicity at 10 µM amounted to 1.93%.

Consider `Cc1cnc(N2CCN(C)c3ncccc3C2)nc1`, for which the cytotoxicity at 10 µM was -5.86%.

As to `O=C(c1ccc(F)cc1)N1C[C@@H]2OCCN(c3ncccn3)[C@@H]2C1`, the cytotoxicity at 10 µM was -9.55%.

With `CCCN(CC(=O)N(C)C)C(=O)c1ccc(-c2nc(C)cs2)cc1`, the cytotoxicity at 10 µM is -15.7%.

`Cc1cccc(CN2CC[C@@H]3[C@@H]2CCN3C(=O)Cc2ccsc2)n1`: the cytotoxicity at 10 µM was -107%.

For the molecule `O=C(CN1CCOC(Cn2cccn2)C1)Nc1cccnc1` (configuration not stated), the cytotoxicity at 10 µM is 10.7%.

Turning to `O=C(c1cccs1)N1C[C@@H]2OCCN(CC3CCCO3)[C@@H]2C1` (some centres not stated), the cytotoxicity at 10 µM is -2.24%.

As to `CCn1cc(Br)c(C(=O)NCc2ccc(F)cc2)n1`, the cytotoxicity at 10 µM is -3.01%.

With `CC[C@@H]1N(Cc2ccccn2)CCC[C@]12CCC(=O)N2CCOC`, the cytotoxicity at 10 µM amounted to 8.01%.

In the case of `FC(F)(F)CCc1ccnc(NCc2csc(N3CCOCC3)n2)n1`, the cytotoxicity at 10 µM is -4.13%.

Take `Cn1cnc(S(=O)(=O)N2CCN(Cc3ccco3)CC2)c1Cl`: the cytotoxicity at 10 µM was -3.85%.

Consider `CN(Cc1nnc(C2CC2)n1C)C1CCN(Cc2nccn2C)C1` (configuration not stated), for which the cytotoxicity at 10 µM is -8.22%.

Consider `CC(=O)N1CCC(C(=O)N2CCCC(Cc3ccccn3)C2)CC1` (configuration not stated), for which the cytotoxicity at 10 µM was found to be 6.97%.

For `CCc1ncc(C(=O)N(CCOC)Cc2nccs2)cn1`, the cytotoxicity at 10 µM was -1.47%.

As for `CC(=O)N1N=C(c2cccs2)OC1C(=O)NCc1ccc(C)o1` (configuration not stated), the cytotoxicity at 10 µM is -4.67%.

Take `CCc1cn[nH]c1C1CCN(c2cc(C)c3cc(OC)ccc3n2)CC1`: the cytotoxicity at 10 µM amounted to 1.93%.
